Reference: ChEMBL document CHEMBL4387745, “Development of bivalent compounds as potential neuroprotectants for Alzheimer's disease” (Bioorg Med Chem Lett, 2019)
Activity calls are given as the source filed them. The calls are words filed in the database; no cut-off is given here.

How the values were obtained:
[1] = Neuroprotective activity against tetracycline removal-induced cytotoxicity in human MC65 cells assessed as increase in cell viability incubated for 72 hrs by MTT assay; assay type: functional, cell-based; conditions: MC65, 72 h
Outline: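 MC65 cells (C99 expression under tetracycline suppression; cytotoxicity induced by TC removal) treated across a concentration range for 72 h under −TC, with +TC cultures as 100% viability reference. Viability read by MTT. EC50 reported as mean ± SEM of three independent experiments.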

Homo sapiens [2] = organism: Homo sapiens; test: Neuroprotective activity against tetracycline removal-induced oxidative stress in human MC65 cells assessed as reduction in accumulation of intracellular ROS at 1 uM incubated for 48 hrs by DCFH-DA staining-based fluorescence analysis relative to control; assay type: functional, cell-based
Outline: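 MC65 cells without TC given compound (1 μM) for 48 h, then incubated with DCFH-DA (25 μM) for 1 h. ROS given as percentage of fluorescence intensity relative to +TC control; error bars SEM, Student t-test versus −TC control.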

[3] = Metal chelating activity assessed as compound-Cu2+ complex formation at 50 uM after 10 mins by UV-vis spectroscopy
Outline: (§1)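 Compound at 50 μM mixed with CuSO₄, FeCl₂ or ZnCl₂ (60 μM) at room temperature for 10 min; UV-vis spectrum then recorded from 300 to 550 nm.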

[4] = Metal chelating activity assessed as compound-Fe2+ complex formation at 50 uM after 10 mins by UV-vis spectroscopy; outline: as §1
[5] = Metal chelating activity assessed as compound-Zn2+ complex formation at 50 uM after 10 mins by UV-vis spectroscopy; outline: as §1
Homo sapiens [6] = organism: Homo sapiens; test: Neuroprotective activity against tetracycline removal-induced mitochondrial oxidative stress in human MC65 cells assessed as reduction in accumulation of mitoROS at 0.1 to 1 uM incubated for 48 hrs by MitoSOX red dye-based flow cytometric analysis relative to control; assay type: functional, cell-based
Outline: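 After TC removal, MC65 cells were exposed to compound at 1, 0.3 or 0.1 μM for 48 h, then loaded with MitoSOX (2.5 μM) for 30 min. Mitochondrial ROS expressed as percent fluorescence intensity versus +TC control; error bars SEM, Student t-test versus −TC control.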

| Compound | EC50 [1] | Activity (Homo sapiens [2]) | Activity [3] | Activity [4] | Activity [5] | Activity (Homo sapiens [6]) |
| --- | --- | --- | --- | --- | --- | --- |
| COc1cc(/C=C/C(=O)C(Cc2cn(CCCCC(=O)NCCCN3CCN(CCCNC(=O)CCC(=O)NCCCN4CCN(CCCNC(=O)CO[C@H]5CC[C@@]6(C)C(=CC[C@H]7[C@@H]8CC[C@H]([C@H](C)CCCC(C)C)[C@@]8(C)CC[C@@H]76)C5)CC4)CC3)nn2)C(=O)/C=C/c2ccc(O)c(OC)c2)ccc1O | 105 nM | Active | – | – | – | – |
| COc1cc(/C=C/C(=O)C(Cc2cn(CCCCC(=O)NCCCN3CCN(CCCNC(=O)CCN4CCN(CCCO[C@H]5CC[C@@]6(C)C(=CC[C@H]7[C@@H]8CC[C@H]([C@H](C)CCCC(C)C)[C@@]8(C)CC[C@@H]76)C5)CC4)CC3)nn2)C(=O)/C=C/c2ccc(O)c(OC)c2)ccc1O | 238 nM | Active | – | – | – | – |
| COc1cc(/C=C/C(=O)C(Cc2cn(CCC(=O)NCCCN3CCN(CCCNC(=O)CCN4CCN(CCCO[C@H]5CC[C@@]6(C)C(=CC[C@H]7[C@@H]8CC[C@H]([C@H](C)CCCC(C)C)[C@@]8(C)CC[C@@H]76)C5)CC4)CC3)nn2)C(=O)/C=C/c2ccc(O)c(OC)c2)ccc1O | 136 nM | Active | Active | Active | inactive | – |
| COc1cc(/C=C/C(=O)C(Cc2cn(CCCCNC(=O)CCC(=O)NCCCN3CCN(CCCNC(=O)CO[C@H]4CC[C@@]5(C)C(=CC[C@H]6[C@@H]7CC[C@H]([C@H](C)CCCC(C)C)[C@@]7(C)CC[C@@H]65)C4)CC3)nn2)C(=O)/C=C/c2ccc(O)c(OC)c2)ccc1O | 140 nM | Active | – | – | – | – |
| COc1cc(/C=C/C(=O)C(Cc2cn(CCNC(=O)CCC(=O)NCCCN3CCN(CCCNC(=O)CO[C@H]4CC[C@@]5(C)C(=CC[C@H]6[C@@H]7CC[C@H]([C@H](C)CCCC(C)C)[C@@]7(C)CC[C@@H]65)C4)CC3)nn2)C(=O)/C=C/c2ccc(O)c(OC)c2)ccc1O | 74.1 nM | Active | – | – | – | – |
| COc1cc(/C=C/C(=O)C(Cc2cn(CCC(=O)NCCCN3CCN(CCCNC(=O)CCC(=O)NCCCN4CCN(CCCNC(=O)CO[C@H]5CC[C@@]6(C)C(=CC[C@H]7[C@@H]8CC[C@H]([C@H](C)CCCC(C)C)[C@@]8(C)CC[C@@H]76)C5)CC4)CC3)nn2)C(=O)/C=C/c2ccc(O)c(OC)c2)ccc1O | 103 nM | Active | – | – | – | – |
| COc1cc(/C=C/C(=O)C(Cc2cn(CCCCNC(=O)CCC(=O)NCCCN3CCN(CCCNC(=O)CCN4CCN(CCCO[C@H]5CC[C@@]6(C)C(=CC[C@H]7[C@@H]8CC[C@H]([C@H](C)CCCC(C)C)[C@@]8(C)CC[C@@H]76)C5)CC4)CC3)nn2)C(=O)/C=C/c2ccc(O)c(OC)c2)ccc1O | 359 nM | Active | – | – | – | – |
| COc1cc(/C=C/C(=O)C(Cc2cn(CCC(=O)NCCCN3CCN(CCCNC(=O)CO[C@H]4CC[C@@]5(C)C(=CC[C@H]6[C@@H]7CC[C@H]([C@H](C)CCCC(C)C)[C@@]7(C)CC[C@@H]65)C4)CC3)nn2)C(=O)/C=C/c2ccc(O)c(OC)c2)ccc1O | 81.9 nM | Active | Active | Active | inactive | Dose-dependent effect |
| COc1cc(/C=C/C(=O)C(Cc2cn(CCNC(=O)CCC(=O)NCCCN3CCN(CCCNC(=O)CCN4CCN(CCCO[C@H]5CC[C@@]6(C)C(=CC[C@H]7[C@@H]8CC[C@H]([C@H](C)CCCC(C)C)[C@@]8(C)CC[C@@H]76)C5)CC4)CC3)nn2)C(=O)/C=C/c2ccc(O)c(OC)c2)ccc1O | 132 nM | Active | – | – | – | – |
| COc1cc(/C=C/C(=O)C(Cc2cn(CCCCC(=O)NCCCN3CCN(CCCNC(=O)CO[C@H]4CC[C@@]5(C)C(=CC[C@H]6[C@@H]7CC[C@H]([C@H](C)CCCC(C)C)[C@@]7(C)CC[C@@H]65)C4)CC3)nn2)C(=O)/C=C/c2ccc(O)c(OC)c2)ccc1O | 107 nM | Active | – | – | – | – |
